In ChEMBL document CHEMBL4732268, “Discovery of a Potent and Selective Covalent p300/CBP Inhibitor” (ACS Med Chem Lett, 2021):

How the values were obtained:
[1] = Inhibition of human p300-BHC domain (residues 1036-1822)/CBP-BHC domain (residues 1072-1859) expressed in Bac-to-Bac Baculovirus expression system assessed as inhibition of lysine residues acetylation in Histone H4 synthetic substrate preincubated for 30 mins followed by addition of substrate and acetyl coenzyme A and measured after 1 hr by TR-FRET assay
LNCaP-Clone-FGC = assay: Antiproliferative activity against AR-positive human LNCaP-Clone-FGC cells assessed as inhibition of cell proliferation measured after 5 days by luminiscent plate reader method; assay type: functional, cell-based; conditions: 120 h
Method in brief: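 LNCaP-FGC cells (androgen receptor-positive) were treated with compound for 5 days, then proliferation was read in a cell-growth assay. EC50 was derived from N = 2.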

[2] = Inhibition of human p300/CBP in human PC-3 cells assessed as decrease in H3K27 acetylation measured after 3 hrs by Fluorescence based plate reader assay; assay type: cell-based; conditions: PC-3, 3 h
Method in brief: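 PC-3 cells were treated with compound for 3 h, and the reduction in H3K27 acetylation was measured.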

Homo sapiens [3] = organism: Homo sapiens; assay: Ratio of EC50 for human p300/CBP in human PC-3 cells incubated for 24 hrs and measured 48 hr post washout to EC50 for human p300/CBP in human PC-3 cells measured after 24 hrs; assay type: cell-based
Homo sapiens [4] = organism: Homo sapiens; assay: Ratio of EC50 for human p300/CBP in human PC-3 cells incubated for 24 hrs and measured 4 hr post washout to EC50 for human p300/CBP in human PC-3 cells measured after 24 hrs; assay type: cell-based
[5] = Inhibition of human p300/CBP in human PC-3 cells assessed as decrease in H3K27 acetylation measured after 24 hrs by Fluorescence based plate reader assay; assay type: cell-based; conditions: PC-3, 24 h
[6] = Inhibition of human p300/CBP in human PC-3 cells assessed as decrease in H3K27 acetylation incubated for 24 hrs followed by compound washout and measured after 4 hr by Fluorescence based plate reader assay; assay type: cell-based
Method in brief: (§1)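 Washout assay. PC-3 cells were incubated with compound for 24 h, washed, and given fresh compound-free medium. Incubation then continued, and H3K27 acetylation was measured at set times from 1 to 48 h after washout. Inhibition is reported as EC50.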

[7] = Inhibition of human p300/CBP in human PC-3 cells assessed as decrease in H3K27 acetylation measured after 48 hrs by Fluorescence based plate reader assay; assay type: cell-based; conditions: PC-3, 48 h
Homo sapiens [8] = organism: Homo sapiens; assay: Ratio of EC50 for human p300/CBP in human PC-3 cells incubated for 24 hrs and measured 24 hr post washout to EC50 for human p300/CBP in human PC-3 cells measured after 24 hrs; assay type: cell-based
DU-145 = assay: Antiproliferative activity against human DU-145 cells assessed as inhibition of cell proliferation measured after 5 days by luminiscent plate reader method; assay type: functional, cell-based; conditions: DU-145, 120 h
Method in brief: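 DU-145 cells (androgen receptor-negative) were treated with compound for 5 days, then proliferation was read in a cell-growth assay. EC50 was derived from the dose response.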

[9] = Inhibition of human p300/CBP in human PC-3 cells assessed as decrease in H3K27 acetylation incubated for 24 hrs followed by compound washout and measured after 24 hr by Fluorescence based plate reader assay; assay type: cell-based; conditions: PC-3, 24 h; method in brief: as §1
[10] = Inhibition of human p300/CBP in human PC-3 cells assessed as decrease in H3K27 acetylation incubated for 24 hrs followed by compound washout and measured after 48 hr by Fluorescence based plate reader assay; assay type: cell-based; method in brief: as §1
Homo sapiens [11] = organism: Homo sapiens; assay: Ratio of EC50 for human p300/CBP in human PC-3 cells incubated for 24 hrs and measured 8 hr post washout to EC50 for human p300/CBP in human PC-3 cells measured after 24 hrs; assay type: cell-based
[12] = Inhibition of human p300/CBP in human PC-3 cells assessed as decrease in H3K27 acetylation incubated for 24 hrs followed by compound washout and measured after 8 hr by Fluorescence based plate reader assay; assay type: cell-based; method in brief: as §1
Homo sapiens [13] = organism: Homo sapiens; assay: Ratio of EC50 for human p300/CBP in human PC-3 cells incubated for 24 hrs and measured 2 hr post washout to EC50 for human p300/CBP in human PC-3 cells measured after 24 hrs; assay type: cell-based
Homo sapiens [14] = organism: Homo sapiens; assay: Ratio of EC50 for human p300/CBP in human PC-3 cells measured after 48 hr to EC50 for human p300/CBP in human PC-3 cells measured after 24 hrs; assay type: cell-based
Homo sapiens [15] = organism: Homo sapiens; assay: Ratio of EC50 for human p300/CBP in human PC-3 cells incubated for 24 hrs and measured 1 hr post washout to EC50 for human p300/CBP in human PC-3 cells measured after 24 hrs; assay type: cell-based
[16] = Inhibition of human p300/CBP in human PC-3 cells assessed as decrease in H3K27 acetylation incubated for 24 hrs followed by compound washout and measured after 2 hr by Fluorescence based plate reader assay; assay type: cell-based; method in brief: as §1
[17] = Inhibition of human p300/CBP in human PC-3 cells assessed as decrease in H3K27 acetylation incubated for 24 hrs followed by compound washout and measured after 1 hr by Fluorescence based plate reader assay; assay type: cell-based; method in brief: as §1

C=CS(=O)(=O)Nc1ccc(NC(=O)Nc2ccc3c(c2)CC[C@@]32OC(=O)N(CC(=O)N(Cc3ccc(F)cc3)[C@@H](C)C(F)(F)F)C2=O)cc1
IC50 [1]: 3.02 µM

C=CS(=O)(=O)c1ccc(NC(=O)Nc2ccc3c(c2)CC[C@@]32OC(=O)N(CC(=O)N(Cc3ccc(F)cc3)[C@@H](C)C(F)(F)F)C2=O)cc1
IC50 [1]: 4.27 µM

C=CC(=O)NCC(C)(C)CNC(=O)Nc1ccc2c(c1)CC[C@@]21OC(=O)N(CC(=O)N(Cc2ccc(F)cc2)[C@@H](C)C(F)(F)F)C1=O
EC50 (LNCaP-Clone-FGC): 0.177 µM | EC50 [2]: 0.048 µM | IC50 [1]: 0.185 µM

C=CC(=O)Nc1cccc(NC(=O)Nc2ccc3c(c2)CC[C@@]32OC(=O)N(CC(=O)N(Cc3ccc(F)cc3)[C@@H](C)C(F)(F)F)C2=O)c1
Ratio (Homo sapiens [3]): 57.7 | Ratio (Homo sapiens [4]): 2.1 | EC50 [5]: 0.011 µM | EC50 [6]: 0.024 µM | EC50 [7]: 0.021 µM | Ratio (Homo sapiens [8]): 47.8 | EC50 (DU-145): 1.37 µM | EC50 [9]: 0.544 µM | EC50 [10]: 0.656 µM | EC50 (LNCaP-Clone-FGC): 0.087 µM | Ratio (Homo sapiens [11]): 11.3 | EC50 [12]: 0.129 µM | EC50 [2]: 0.037 µM | Ratio (Homo sapiens [13]): 1.5 | IC50 [1]: 0.166 µM | Ratio (Homo sapiens [14]): 1.8 | Ratio (Homo sapiens [15]): 1.3 | EC50 [16]: 0.017 µM | EC50 [17]: 0.015 µM

C=CC(=O)Nc1ccc(NC(=O)Nc2ccc3c(c2)CC[C@@]32OC(=O)N(CC(=O)N(Cc3ccc(F)cc3)[C@@H](C)C(F)(F)F)C2=O)cc1
IC50 [1]: 22.1 µM

C=CS(=O)(=O)Nc1cccc(NC(=O)Nc2ccc3c(c2)CC[C@@]32OC(=O)N(CC(=O)N(Cc3ccc(F)cc3)[C@@H](C)C(F)(F)F)C2=O)c1
EC50 [2]: 1.23 µM | IC50 [1]: 0.604 µM

CNC(=O)Nc1ccc2c(c1)CC[C@@]21OC(=O)N(CC(=O)N(Cc2ccc(F)cc2)[C@@H](C)C(F)(F)F)C1=O [A-485]
EC50 [5]: 0.227 µM | EC50 [6]: > 10 µM | EC50 [7]: 0.253 µM | EC50 [9]: > 10 µM | EC50 [10]: > 10 µM | EC50 (LNCaP-Clone-FGC): 0.35 µM | EC50 [12]: > 10 µM | EC50 [2]: 0.103 µM | EC50 [16]: > 10 µM | EC50 [17]: > 10 µM

C=CC(=O)N1CCCN(C(=O)Nc2ccc3c(c2)CC[C@@]32OC(=O)N(CC(=O)N(Cc3ccc(F)cc3)[C@@H](C)C(F)(F)F)C2=O)C1
IC50 [1]: 2 µM
